# Assay results as given in ChEMBL document CHEMBL1687883, “Dinoxin B, a withanolide from Datura inoxia leaves with specific cytotoxic activities” (J Nat Prod, 2011).
# Key:
# [1] = test system: A-427; assay: Cytotoxicity against human A427 cells after 48 hrs by CellTiterGlo luminescent assay; format: functional, cell-based; details: A-427, 48 h
# Procedure, shortened: (§1)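 Cells (5000-15 000 per well) were plated and left to adhere for 24 h in standard growth medium under ATCC-recommended conditions. The medium was then replaced and the compound added across varying doses, with DMSO in the final medium. Viability was read by ATP-dependent CellTiter-Glo luminescence, and IC50 values were derived from the dose series.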
# [2] = test system: MDA-MB-231; assay: Cytotoxicity against human MDA-MB-231 cells after 48 hrs by CellTiterGlo luminescent assay; format: functional, cell-based; details: MDA-MB-231, 48 h; procedure, shortened: as §1
# [3] = Cytotoxicity against human NHF177 cells after 48 hrs by CellTiterGlo luminescent assay; format: cell-based; details: NHF177, 48 h; procedure, shortened: as §1
# [4] = test system: A549; assay: Cytotoxicity against human A549 cells after 48 hrs by CellTiterGlo luminescent assay; format: functional, cell-based; details: A549, 48 h; procedure, shortened: as §1
# [5] = test system: SK-MEL-2; assay: Cytotoxicity against human SK-MEL-2 cells after 48 hrs by CellTiterGlo luminescent assay; format: functional, cell-based; details: SK-MEL-2, 48 h; procedure, shortened: as §1
# [6] = Cytotoxicity against rat IEC-6 cells after 48 hrs by CellTiterGlo luminescent assay; format: cell-based; details: IEC-6, 48 h; procedure, shortened: as §1
# [7] = test system: T47D; assay: Cytotoxicity against human T47D cells after 48 hrs by CellTiterGlo luminescent assay; format: functional, cell-based; procedure, shortened: as §1
# [8] = test system: RKO; assay: Cytotoxicity against human RKO cells after 48 hrs by CellTiterGlo luminescent assay; format: functional, cell-based; procedure, shortened: as §1
# [9] = test system: SW48; assay: Cytotoxicity against human SW48 cells after 48 hrs by CellTiterGlo luminescent assay; format: functional, cell-based; details: SW48, 48 h; procedure, shortened: as §1
# [10] = test system: HCT-116; assay: Cytotoxicity against human HCT116 cells after 48 hrs by CellTiterGlo luminescent assay; format: functional, cell-based; details: HCT-116, 48 h; procedure, shortened: as §1
# [11] = test system: OVCAR-3; assay: Cytotoxicity against human OVCAR3 cells after 48 hrs by CellTiterGlo luminescent assay; format: functional, cell-based; details: OVCAR-3, 48 h; procedure, shortened: as §1
# [12] = test system: HepG2; assay: Cytotoxicity against human HepG2 cells after 48 hrs by CellTiterGlo luminescent assay; format: functional, cell-based; details: HepG2, 48 h; procedure, shortened: as §1
# [13] = test system: UACC-62; assay: Cytotoxicity against human UACC62 cells after 48 hrs by CellTiterGlo luminescent assay; format: functional, cell-based; details: UACC-62, 48 h; procedure, shortened: as §1
# [14] = test system: MDA-MB-468; assay: Cytotoxicity against human MDA-MB-468 cells after 48 hrs by CellTiterGlo luminescent assay; format: functional, cell-based; details: MDA-MB-468, 48 h; procedure, shortened: as §1
# [15] = test system: MCF7; assay: Cytotoxicity against human MCF7 cells after 48 hrs by CellTiterGlo luminescent assay; format: functional, cell-based; details: MCF7, 48 h; procedure, shortened: as §1
# [16] = test system: Huh-7; assay: Cytotoxicity against human HuH7 cells after 48 hrs by CellTiterGlo luminescent assay; format: functional, cell-based; details: Huh-7, 48 h; procedure, shortened: as §1
# [17] = Cytotoxicity against human Hep3B cells after 48 hrs by CellTiterGlo luminescent assay; format: functional, cell-based, Hep 3B2; procedure, shortened: as §1
# [18] = test system: HUVEC; assay: Cytotoxicity against human HUVEC cells after 48 hrs by CellTiterGlo luminescent assay; format: cell-based; procedure, shortened: as §1
# [19] = test system: MDA-MB-453; assay: Cytotoxicity against human MDA-MB-453 cells after 48 hrs by CellTiterGlo luminescent assay; format: functional, cell-based; details: MDA-MB-453, 48 h; procedure, shortened: as §1
# [20] = test system: COLO 205; assay: Cytotoxicity against human COLO205 cells after 48 hrs by CellTiterGlo luminescent assay; format: functional, cell-based; details: COLO 205, 48 h; procedure, shortened: as §1
# [21] = test system: SK-MEL-28; assay: Cytotoxicity against human SK-MEL-28 cells after 48 hrs by CellTiterGlo luminescent assay; format: functional, cell-based; details: SK-MEL-28, 48 h; procedure, shortened: as §1
# [22] = test system: SK-MEL-5; assay: Cytotoxicity against human SK-MEL-5 cells after 48 hrs by CellTiterGlo luminescent assay; format: functional, cell-based; details: SK-MEL-5, 48 h; procedure, shortened: as §1
# [23] = Cytotoxicity against human Hs 578T cells after 48 hrs by CellTiterGlo luminescent assay; format: functional, cell-based; procedure, shortened: as §1
smiles,measurement,setting,value
CC1=C(CO[C@@H]2O[C@H](CO)[C@@H](O)[C@H](O)[C@H]2O)C(=O)O[C@@H]([C@@H](CO)[C@H]2CC[C@H]3[C@@H]4CC=C5CC=CC(=O)[C@]5(C)[C@H]4C[C@@H](O)[C@]23C)C1 [DINOXIN B],IC50,[1],870 nM
same,IC50,[2],1000 nM
same,IC50,[3],1230 nM
same,IC50,[4],3400 nM
same,IC50,[5],360 nM
same,IC50,[6],3300 nM
same,IC50,[7],220 nM
same,IC50,[8],360 nM
same,IC50,[9],580 nM
same,IC50,[10],1000 nM
same,IC50,[11],3200 nM
same,IC50,[12],1500 nM
same,IC50,[13],500 nM
same,IC50,[14],580 nM
same,IC50,[15],610 nM
same,IC50,[16],1500 nM
same,IC50,[17],670 nM
same,IC50,[18],740 nM
same,IC50,[19],3000 nM
same,IC50,[20],2200 nM
same,IC50,[21],2300 nM
same,IC50,[22],1400 nM
same,IC50,[23],440 nM
CC1=C(CO)C(=O)O[C@@H]([C@@H](CO)[C@H]2CC[C@H]3[C@@H]4CC=C5CC=CC(=O)[C@]5(C)[C@H]4C[C@@H](O)[C@]23C)C1,IC50,[7],990 nM
same,IC50,[14],750 nM
same,IC50,[15],870 nM
